Reference: ChEMBL document CHEMBL2169822, “Discovery and optimization of 1,3,4-trisubstituted-pyrazolone derivatives as novel, potent, and nonsteroidal farnesoid X receptor (FXR) selective antagonists” (J Med Chem, 2012)
pKd: −log10 of the molar value. The source made the active and inactive calls. No cut-off for these calls is given here.

Key:
[1] = Binding affinity to FXRalphaLBD assessed as fluorescence quenching after 1 hr
Method in brief: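 Untagged FXRαLBD (His-tag removed with thrombin; Ni-NTA and ion exchange purified), 1 μM, was incubated with varied compound concentrations for 1 h at 4 °C. Tryptophan fluorescence was read at 25 °C: excitation 280 nm, emission 300–400 nm, 5 nm slits. KD was fitted from quenching.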

Mus musculus = test: Reduction of hepatic triglyceride level in cholesterol-fed C57BL/6 mouse at 50 mg/kg, po after 10 days; format: functional; parameters: scale not given: the % may be the effect or the level left
Method in brief: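 Male C57BL/6 mice, 8–12 weeks old, were randomized into five groups of nine. Control mice had ground chow; the other groups had chow with 2% cholesterol. Compound (50 or 100 mg/kg) or reference (100 mg/kg) was suspended in 0.5% CMC-Na and given by oral gavage; control and vehicle mice got 0.5% CMC-Na. Serum and hepatic triglyceride and total cholesterol were measured.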

[2] = biological target: T1, Progesterone receptor (Homo sapiens) (UniProt P06401); test: Agonist activity at recombinant PR-LBD expressed in HEK293T cells co-expressing GAL4 DBD at 20 uM by transactivation assay; format: functional, cell-based; conditions: HEK-293T
T1 sequence (whole entry): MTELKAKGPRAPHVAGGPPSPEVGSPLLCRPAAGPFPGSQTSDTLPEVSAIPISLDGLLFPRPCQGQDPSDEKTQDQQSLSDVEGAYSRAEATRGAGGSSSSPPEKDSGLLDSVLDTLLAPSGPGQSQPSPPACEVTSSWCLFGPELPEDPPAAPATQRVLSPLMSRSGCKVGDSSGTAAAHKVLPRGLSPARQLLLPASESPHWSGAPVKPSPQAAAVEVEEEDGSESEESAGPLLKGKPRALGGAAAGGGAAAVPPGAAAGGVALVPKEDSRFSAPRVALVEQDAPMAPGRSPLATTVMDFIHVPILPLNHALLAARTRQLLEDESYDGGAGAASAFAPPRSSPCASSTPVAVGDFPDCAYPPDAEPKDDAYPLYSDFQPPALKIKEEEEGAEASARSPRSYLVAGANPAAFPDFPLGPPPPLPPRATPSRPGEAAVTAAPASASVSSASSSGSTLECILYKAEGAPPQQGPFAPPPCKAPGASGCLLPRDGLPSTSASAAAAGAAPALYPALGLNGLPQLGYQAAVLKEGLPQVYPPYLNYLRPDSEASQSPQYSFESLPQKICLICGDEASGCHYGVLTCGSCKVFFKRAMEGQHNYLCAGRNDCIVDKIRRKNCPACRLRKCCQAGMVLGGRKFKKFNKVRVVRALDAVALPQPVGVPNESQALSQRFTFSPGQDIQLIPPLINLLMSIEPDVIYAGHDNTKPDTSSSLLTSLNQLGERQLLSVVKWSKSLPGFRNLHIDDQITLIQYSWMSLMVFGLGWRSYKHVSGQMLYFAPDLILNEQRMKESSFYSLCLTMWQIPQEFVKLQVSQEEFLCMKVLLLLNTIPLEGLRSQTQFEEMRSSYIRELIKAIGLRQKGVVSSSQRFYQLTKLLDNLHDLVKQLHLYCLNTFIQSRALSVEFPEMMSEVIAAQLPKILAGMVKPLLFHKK
Method in brief: (§1)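 One-hybrid assay in HEK293T cells cotransfected with a Gal4 DBD–NR-LBD fusion (RXRα, LXRα, GR, PR, PPARδ or PPARγ) plus UAS-TK-Luc reporter. Compound was 20 μM, given alone or with agonist: 9cRA 0.1 μM (RXRα), TO901317 0.5 μM (LXRα), dexamethasone 50 nM (GR), progesterone 100 nM (PR), GW1516 10 μM (PPARδ), rosiglitazone 10 μM (PPARγ). Luciferase read-out; three independent experiments.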

[3] = biological target: T2, Peroxisome proliferator-activated receptor gamma (Homo sapiens) (UniProt P37231); test: Antagonist activity at recombinant PPARgamma LBD expressed in HEK293T cells co-expressing GAL4 DBD assessed as inhibition of rosiglitazone-induced transactivation at 20 uM by luciferase reporter gene assay; format: functional, cell-based; conditions: HEK-293T; method in brief: as §1
T2 sequence (whole entry): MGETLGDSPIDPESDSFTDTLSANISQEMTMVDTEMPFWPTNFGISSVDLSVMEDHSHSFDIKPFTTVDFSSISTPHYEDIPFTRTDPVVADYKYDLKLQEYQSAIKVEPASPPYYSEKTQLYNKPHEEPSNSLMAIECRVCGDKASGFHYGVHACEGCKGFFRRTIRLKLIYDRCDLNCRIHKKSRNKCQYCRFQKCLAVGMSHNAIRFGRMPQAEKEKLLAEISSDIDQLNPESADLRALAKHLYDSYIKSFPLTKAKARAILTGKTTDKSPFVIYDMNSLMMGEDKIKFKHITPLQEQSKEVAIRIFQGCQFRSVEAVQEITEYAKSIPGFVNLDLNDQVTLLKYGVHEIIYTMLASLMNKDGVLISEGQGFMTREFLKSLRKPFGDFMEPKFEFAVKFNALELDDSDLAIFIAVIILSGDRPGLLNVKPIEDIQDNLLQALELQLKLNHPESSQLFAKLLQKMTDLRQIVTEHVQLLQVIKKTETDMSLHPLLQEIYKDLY

[4] = biological target: T3, Bile acid receptor (Homo sapiens) (UniProt Q96RI1); test: Antagonist activity at human FXR in human HepG2 cells assessed as reduction in triglyceride level after 24 hrs; format: functional, cell-based
T3 sequence (whole entry): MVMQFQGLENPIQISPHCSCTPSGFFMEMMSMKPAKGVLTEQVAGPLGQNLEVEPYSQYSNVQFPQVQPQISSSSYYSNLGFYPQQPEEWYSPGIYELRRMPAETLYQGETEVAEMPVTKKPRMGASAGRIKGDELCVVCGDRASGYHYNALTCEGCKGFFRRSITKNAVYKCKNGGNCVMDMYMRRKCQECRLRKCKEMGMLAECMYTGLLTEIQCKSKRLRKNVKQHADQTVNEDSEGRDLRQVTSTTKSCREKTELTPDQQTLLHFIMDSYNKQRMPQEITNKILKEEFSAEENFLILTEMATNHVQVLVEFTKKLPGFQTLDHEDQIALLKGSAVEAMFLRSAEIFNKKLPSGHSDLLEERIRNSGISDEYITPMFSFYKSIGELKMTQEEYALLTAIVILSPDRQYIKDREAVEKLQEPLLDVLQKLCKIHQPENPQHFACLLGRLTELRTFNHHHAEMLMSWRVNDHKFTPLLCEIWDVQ
Method in brief: (§2)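 HepG2 cells were serum-starved overnight in FBS-free DMEM, then given DMSO or compound for 24 h in serum-free DMEM. Cells were lysed in RIPA buffer, sonicated on ice and centrifuged at 12000 rpm, 4 °C. Triglyceride and total cholesterol in the cleared lysate were measured by kits, with total protein by BCA. At least three experiments.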

[5] = biological target: T3, Bile acid receptor (Homo sapiens); test: Antagonist activity at human FXR in human HepG2 cells assessed as reduction in triglyceride level at 10 uM after 24 hrs; format: functional, cell-based; method in brief: as §2

COc1cc(/C=C2\C(=O)N(c3cccc([N+](=O)[O-])c3)N=C2c2ccccc2)ccc1O
Activity [1]: Dose-dependent effect | pKd [1]: 4.64 | Activity (Mus musculus): 43.5% | Activity [2]: inactive | inhibition [3]: inactive | inhibition [4]: Dose-dependent effect | inhibition [5]: 35.2%
